Assay results reported in ChEMBL document CHEMBL2016541, “Synthesis and biological evaluation of isoxazolo[4,5-d]pyridazin-4-(5H)-one analogues as potent anti-inflammatory agents” (Bioorg Med Chem, 2012).

How the values were obtained:
[1] = test system: Rattus norvegicus; experiment: Ulcerogenic activity in rat assessed as ulcer index at 0.14 mmol/kg, po after 6 hrs; assay type: toxicity, organism-based; settings: in vivo
Method in brief: (§1)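 Rats fasted 24 h (water allowed), then dosed orally with 0.14 mmol/kg in 1.0 mL 1% methylcellulose; vehicle controls given. Euthanized by CO2 at 6 h. Stomachs opened along the greater curvature, rinsed, and ulcers measured under magnifier lenses. UI = summed ulcer length (mm) per stomach averaged over 4 rats; mean ± SEM; one-way ANOVA with Holm–Sidak.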

[2] = molecular target: T1, Prostaglandin G/H synthase 2 (Homo sapiens, UniProt P35354); experiment: Inhibition of human recombinant COX2 by fluorescence assay
T1 sequence (P35354 whole entry): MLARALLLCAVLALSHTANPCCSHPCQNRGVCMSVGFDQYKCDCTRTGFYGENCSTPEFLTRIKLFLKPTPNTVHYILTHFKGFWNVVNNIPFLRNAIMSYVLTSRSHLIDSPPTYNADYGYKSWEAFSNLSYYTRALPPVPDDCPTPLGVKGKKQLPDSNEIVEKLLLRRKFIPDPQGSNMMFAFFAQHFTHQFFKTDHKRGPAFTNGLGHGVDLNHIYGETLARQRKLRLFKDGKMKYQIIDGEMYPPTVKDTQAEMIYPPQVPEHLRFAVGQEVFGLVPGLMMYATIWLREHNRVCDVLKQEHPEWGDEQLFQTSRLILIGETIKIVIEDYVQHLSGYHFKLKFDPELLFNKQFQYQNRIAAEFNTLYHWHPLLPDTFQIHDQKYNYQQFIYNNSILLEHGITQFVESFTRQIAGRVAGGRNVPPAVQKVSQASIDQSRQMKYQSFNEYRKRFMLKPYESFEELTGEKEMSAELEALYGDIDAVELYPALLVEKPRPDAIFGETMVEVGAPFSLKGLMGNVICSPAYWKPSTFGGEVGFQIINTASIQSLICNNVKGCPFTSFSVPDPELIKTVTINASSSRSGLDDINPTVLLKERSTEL

[3] = Inhibition of potato 5-LOX by EIA; set-up: species or system Solanum tuberosum
Method in brief: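 Potato 5-LOX activity measured with an enzyme immunoassay (LOX assay kit). Mean of two determinations; deviation from the mean <10%.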

[4] = test system: Rattus norvegicus; experiment: Antiinflammatory activity in rat assessed as inhibition of carrageenan-induced rat paw oedema at 0.14 mmol/kg, po after 3 hrs; assay type: functional
Method in brief: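 Carrageenan-induced paw edema in rats. Compounds given orally, suspended in 1% aqueous methylcellulose. Test compounds dosed at 0.14 mmol, equivalent to 30 mg/kg ibuprofen. Mean ± SEM, n = 4.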

[5] = test system: Rattus norvegicus; experiment: Antiinflammatory activity in rat assessed as inhibition of carrageenan-induced rat paw oedema at 30 mg/kg, po after 3 hrs; assay type: functional
Method in brief: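 Carrageenan-induced paw edema in rats. Compounds given orally, suspended in 1% aqueous methylcellulose. Test compounds dosed at 0.14 mmol, equivalent to 30 mg/kg ibuprofen. […] Mean ± SEM, n = 4.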

[6] = test system: Rattus norvegicus; experiment: Ulcerogenic activity in rat assessed as ulcer index at 30 mg/kg, po after 6 hrs; assay type: toxicity, organism-based; set-up: dose 30 mg/kg, route oral; settings: in vivo; method in brief: as §1

Cc1noc2c(Cc3ccccc3)nn(Cc3nnc(Nc4ccccc4)s3)c(=O)c12
UI [1]: 0.5 mm

CCNc1nnc(Cn2nc(Cc3ccccc3)c3onc(C)c3c2=O)s1
IC50 [2]: > 100 µM
IC50 [3]: 72.8 µM

CNc1nnc(Cn2nc(Cc3ccc([N+](=O)[O-])cc3)c3onc(C)c3c2=O)s1
UI [1]: 0.75 mm

COc1ccc(Cc2nn(Cc3nnc(Nc4ccccc4)s3)c(=O)c3c(C)noc23)cc1
IC50 [2]: > 100 µM
IC50 [3]: 46.2 µM

Cc1noc2c(Cc3ccccc3)nn(Cc3n[nH]c(=S)n3-c3ccccc3)c(=O)c12
IC50 [2]: > 100 µM
IC50 [3]: 45.1 µM

Cc1noc2c(Cc3ccc([N+](=O)[O-])cc3)nn(Cc3n[nH]c(=S)n3C)c(=O)c12
UI [1]: 0.25 mm

CCn1c(Cn2nc(Cc3ccc([N+](=O)[O-])cc3)c3onc(C)c3c2=O)n[nH]c1=S
IC50 [2]: 9.2 µM
IC50 [3]: 14.8 µM
inhibition in vivo at 140 µmol/kg [4]: 38%
UI [1]: 0 mm

Cc1noc2c(Cc3ccc([N+](=O)[O-])cc3)nn(Cc3n[nH]c(=S)n3-c3ccccc3)c(=O)c12
IC50 [2]: > 100 µM
IC50 [3]: 16.5 µM

COc1ccc(Cc2nn(Cc3n[nH]c(=S)n3C)c(=O)c3c(C)noc23)cc1
UI [1]: 0.25 mm

CCn1c(Cn2nc(Cc3ccc(OC)cc3)c3onc(C)c3c2=O)n[nH]c1=S
IC50 [2]: 2.2 µM
IC50 [3]: 8.6 µM

COc1ccc(Cc2nn(Cc3n[nH]c(=S)n3-c3ccccc3)c(=O)c3c(C)noc23)cc1
UI [1]: 0 mm

O=C(O)/C=C/c1ccc(O)c(O)c1 [CAFFEIC ACID]
IC50 [3]: 4 µM

CC(C)Cc1ccc(C(C)C(=O)O)cc1 (stereo not drawn) [IBUPROFEN]
inhibition in vivo at 30 mg/kg [5]: 18.5%
UI [6]: 7 mm

CC(c1cc2ccccc2s1)N(O)C(N)=O (stereo not drawn) [ZILEUTON]
IC50 [3]: 1.1 µM
